Many of the other results were omitted from the sample, so hits are more common in it than they were.
H69AR growth 86K: proliferation blockers of H69AR lung cancer cells, primary screen, cell-based, human, 86K library. H69AR lung tumor viability, ATP luminescence, 72 h; stronger effect = lower value. viability, % at 10 µM. 85,000 tested, 6% active;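 active means viability at or below 40%; inactive means viability above 40%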;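 further: multidrug resistant small cell line overexpressing MRP-1 efflux transporter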
HUVEC prolif 384: inhibitors of HUVEC proliferation, primary screen, cell-based, 384-well; CellTiter-Glo luminescence, 72 h; stronger effect = lower value; 86,000 tested, 1.1% active; viability, % at 10 µM (by protocol);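 active means viability at or below 30%; inactive means viability above 30%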
PTEN del growth: growth suppression of PTEN-null HCT116, primary screen, cell-based, CellTiter-Glo; HCT116 PTEN-null viability, 60 h; stronger effect = lower value; viability, % at 10 µM; 140,000 tested, 1.2% active; AID 827, 2007;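 active means viability at or below a set limit, 4 SD under the median of all tested compounds, cut at about 3.7% in these data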;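 further: PTEN knockout HCT116 line with beta catenin targeted HCT116 as companion control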
Fibroblast inh: antiproliferative effect on LL 47 fibroblasts – human, LL 47 cells, CellTiter-Glo luminescence, primary screen | viability, % at 10 µM | AID 719, 2007 | LL 47 human lung fibroblast viability, ATP luminescence; stronger effect = lower value | 85,000 tested, 1.1% active;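 active means viability at or below 50% in the single dose screen; inactive means viability above 50%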;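 further: compound exposure lasted 72 h before the ATP readout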
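Material: human LL 47 lung fibroblast cells; quantity: 1,150 cells/well; medium: IMEM plus 15% FBS; doses: 0.1% DMSO in all compound wells; timing: overnight attachment after seeding, then 72 h compound exposure at 37 °C; detection: CellTiter-Glo luminescence; measure: % viability of median cell-only signal; controls: cell-only wells, no compound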
HCT116 bCat-KO: primary screen for growth suppressors in beta-catenin knockout HCT116 cells (colon tumor, human); HCT116 beta-catenin knockout viability, CellTiter-Glo, 60 h; stronger effect = lower value; viability, % at 10 µM; 140,000 tested, 1.5% active; AID 818, 2007;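 active means viability at or under a set limit, the compound median less 4 SD, cut at about 6% in these data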
Each line names hits and unclear results; the compound was inactive in the other large screens.

C[C@@H]1CC[C@H]2C(=O)N3[C@@H](CC[C@@H](C)[C@@H]3c3ccc(Br)cc3)C(=O)N2[C@H]1c1ccc(Br)cc1	none (no result: H69AR growth 86K, HUVEC prolif 384, Fibroblast inh)
O=C(COc1ccccc1Cl)NCc1ccncc1	none
O=C1C2C3C=CC(CO)(O3)C2C(=O)N1c1ccccc1-c1ccccc1 (stereo not drawn)	H69AR growth 86K 3.9, Fibroblast inh 8.3
Cc1cc(C)nc(SCC(=O)N/N=C\C(Br)=C\c2ccccc2)n1	none (no result: H69AR growth 86K, HUVEC prolif 384, Fibroblast inh)
Cc1ccc(NC(=O)COC(=O)c2ccc(OCc3c(C)noc3C)cc2)cc1S(=O)(=O)N1CCOCC1	none (no result: H69AR growth 86K, HUVEC prolif 384, Fibroblast inh)
COc1ccc(-c2cc(C#N)nc(N3CCN(C)CC3)n2)cc1	none (no result: H69AR growth 86K, HUVEC prolif 384, Fibroblast inh)
O=C(CSc1nc(-c2ccccc2)c(-c2ccccc2)[nH]1)NCCN1C(=O)CSC1=O	H69AR growth 86K 21
N#CC1=C2SCC(O)(c3ccccc3)N2C(=O)CC1c1ccccc1 (stereo not drawn)	H69AR growth 86K 24, Fibroblast inh 47
Cc1cc(N2C3CCC2CC(O)(c2ccc(F)cc2)C3)nc(-c2ccccc2)n1 (stereo not drawn)	H69AR growth 86K 26.1
COc1ccc(C(=O)NCCCN2CCOCC2)cc1OC	none
CCOc1ccc(OCC)c(Nc2cc(C)nc3nc(C)nn23)c1	H69AR growth 86K 32
CCOC(=O)CNC(=O)CSc1nc2cccnc2n1Cc1ccccc1	none
CC(C)(C)n1nnnc1C(c1cccs1)N(Cc1ccccc1)Cc1cccnc1 (stereo not drawn)	none
COc1ccc(C(=O)Nc2ccc(/C(C)=N/NC(=O)c3ccccc3O)cc2)cc1OC	none (no result: H69AR growth 86K, HUVEC prolif 384, Fibroblast inh)
C/C(Cl)=C/Cn1c(N2CCCC2)nc2c1c(=O)n(C)c(=O)n2C	H69AR growth 86K 33
FC(F)(F)c1cc(-c2ccco2)nc(NCCc2ccccc2)n1	H69AR growth 86K 24
CCc1ccc(/C=C2\Oc3cc(OS(C)(=O)=O)ccc3C2=O)cc1	none (no result: H69AR growth 86K, HUVEC prolif 384, Fibroblast inh)
O=[N+]([O-])c1ccc2nc(-c3ccc(Cl)cc3)[nH]c2c1	PTEN del growth 2.7 (no result: H69AR growth 86K, HUVEC prolif 384, Fibroblast inh)
CC(C)Cn1c(=O)c(C(=O)NCc2ccccn2)c(O)c2ccccc21	H69AR growth 86K 29

Screening results as filed in PubChem BioAssay.
